Values belong to the compound of their own block, whether it stands above or below them.
Experiments:
Adenosine receptor A3 [1] = target: T1, Adenosine receptor A3 (Homo sapiens, UniProt P0DMS8); assay: Displacement of [3H]MRE3008-F20 from human Adenosine A3 receptor expressed in HEK cells; range 0.59-0.83; format: cell-based, HEK293
T1 sequence (P0DMS8 whole entry): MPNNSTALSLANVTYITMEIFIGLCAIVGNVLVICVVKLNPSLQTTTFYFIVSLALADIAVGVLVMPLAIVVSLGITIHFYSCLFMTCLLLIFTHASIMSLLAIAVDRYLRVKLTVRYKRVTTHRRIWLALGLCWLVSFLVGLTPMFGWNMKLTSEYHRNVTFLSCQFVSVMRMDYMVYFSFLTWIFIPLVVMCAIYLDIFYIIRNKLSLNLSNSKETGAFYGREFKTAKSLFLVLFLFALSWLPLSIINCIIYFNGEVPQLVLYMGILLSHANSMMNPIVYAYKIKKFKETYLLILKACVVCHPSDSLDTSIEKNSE

Adenosine receptor A2b [2] = target: T2, Adenosine receptor A2b (Homo sapiens, UniProt P29275); assay: Displacement of [3H]DPCPX from human Adenosine A2B receptor expressed in HEK293 cells; range 187-265; format: cell-based
T2 sequence (P29275 whole entry): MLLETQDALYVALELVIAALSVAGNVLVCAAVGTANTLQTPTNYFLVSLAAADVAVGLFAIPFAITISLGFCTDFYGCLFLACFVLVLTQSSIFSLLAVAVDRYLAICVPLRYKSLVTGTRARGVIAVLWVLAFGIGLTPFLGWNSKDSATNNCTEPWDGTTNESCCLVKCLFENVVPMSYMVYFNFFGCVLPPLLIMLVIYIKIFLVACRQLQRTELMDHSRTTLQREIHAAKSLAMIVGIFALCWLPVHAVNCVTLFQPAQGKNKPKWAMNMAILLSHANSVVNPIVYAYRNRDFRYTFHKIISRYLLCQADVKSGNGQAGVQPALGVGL
Outline: (§1)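 Membranes from HEK-293 cells with human recombinant A2B receptor. Incubation 60 min at 25 °C in 50 mM Tris HCl, 10 mM MgCl2, 1 mM EDTA, 0.1 mM benzamidine, pH 7.4, with 2 IU/mL adenosine deaminase and 40 nM [3H]DPCPX. At least six to eight test concentrations. Nonspecific binding defined with NECA. n = 3-6.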

Adenosine receptor A1 [3] = target: T3, Adenosine receptor A1 (Homo sapiens, UniProt P30542); assay: Displacement of [3H]DPCPX from human Adenosine A1 receptor expressed in CHO cells; range 379-535; format: cell-based
T3 sequence (P30542 whole entry): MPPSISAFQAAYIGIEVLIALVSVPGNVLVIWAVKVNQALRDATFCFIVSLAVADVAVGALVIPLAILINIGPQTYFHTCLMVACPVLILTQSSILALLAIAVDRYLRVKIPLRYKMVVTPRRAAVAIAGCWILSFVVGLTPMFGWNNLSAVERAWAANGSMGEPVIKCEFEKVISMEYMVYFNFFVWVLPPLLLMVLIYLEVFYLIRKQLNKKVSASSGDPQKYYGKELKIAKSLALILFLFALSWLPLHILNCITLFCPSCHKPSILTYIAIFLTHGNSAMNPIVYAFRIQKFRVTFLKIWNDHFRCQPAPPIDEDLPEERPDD
Outline: (§2)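 Human recombinant A1 receptor in CHO cell membranes, resuspended in 50 mM Tris HCl pH 7.4. Displacement run 120 min at 25 °C with 1 nM [3H]DPCPX, 50 µg protein per assay, and at least six to eight test concentrations. Nonspecific binding defined with CHA. Bound and free separated on glass-fiber filters; filter radioactivity counted. n = 3-6.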

Adenosine receptor A2a [4] = target: T4, Adenosine receptor A2a (Homo sapiens, UniProt P29274); assay: Displacement of [3H]SCH-58261 from human Adenosine A2A receptor expressed in HEK293 cells; range 146-220; format: cell-based
[5] = target: Adenosine receptors; A1 & A3 (Homo sapiens) (UniProt P30542+P0DMS8); assay: Selectivity ratio (hA1/hA3); format: protein assay
Adenosine receptor A3 [6] = target: T1, Adenosine receptor A3; assay: Inhibition of IB-MECA agonist-mediated cAMP production in CHO cell membranes expressing human Adenosine A3 receptor; range 3.0-10.8; format: functional, cell-based
[7] = target: Adenosine receptors; A2b & A3 (Homo sapiens) (UniProt P29275+P0DMS8); assay: Selectivity ratio (h2B/hA3); format: protein assay
Adenosine receptor A1 [8] = target: T3, Adenosine receptor A1; assay: Displacement of [3H]DPCPX from human Adenosine A1 receptor expressed in CHO cells; range 654-856; format: cell-based
Adenosine receptor A3 [9] = target: T1, Adenosine receptor A3; assay: Displacement of [3H]MRE3008-F20 from human Adenosine A3 receptor expressed in HEK cells; range 0.64-0.86; format: cell-based, HEK293
Adenosine receptor A3 [10] = target: T1, Adenosine receptor A3; assay: Inhibition of IB-MECA agonist-mediated cAMP production in CHO cell membranes expressing human Adenosine A3 receptor; range […]; format: functional, cell-based
Outline: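 Human A3-CHO membranes (in 50 mM Tris HCl, 10 mM MgCl2, 1 mM EDTA, pH 7.4) were preincubated for 10 min at 37 °C with 5 µM GTP, 0.5 mM Ro 20-1724 and 2.0 IU/mL adenosine deaminase. IB-MECA (100 nM) or antagonist was then added with 1 mM ATP and forskolin for 10 min. The reaction was stopped by 2 min boiling. cAMP was measured by [3H]cAMP competitive protein binding using beef adrenal binding protein, 150 min at 4 °C.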

Adenosine receptor A2a [11] = target: T4, Adenosine receptor A2a; assay: Displacement of [3H]SCH-58261 from human Adenosine A2A receptor expressed in HEK293 cells; range 112-177; format: cell-based
Adenosine receptor A2b [12] = target: T2, Adenosine receptor A2b; assay: Displacement of [3H]DPCPX from human Adenosine A2B receptor expressed in HEK293 cells; range 235-347; format: cell-based
Outline: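 Competition binding on membranes of HEK-293 cells carrying recombinant human A2B receptor. Incubation 60 min at 25 °C in 50 mM Tris HCl pH 7.4 with 10 mM MgCl2, 1 mM EDTA, 0.1 mM benzamidine and 2 IU/mL adenosine deaminase. Radioligand 40 nM [3H]DPCPX, at least six to eight test concentrations. NECA defined nonspecific binding. Bound ligand separated on glass-fibre filters and counted; n = 3-6.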

Adenosine receptor A1 [13] = target: T3, Adenosine receptor A1; assay: Displacement of [3H]DPCPX from human Adenosine A1 receptor expressed in CHO cells; range 358-468; format: cell-based
Adenosine receptor A3 [14] = target: T1, Adenosine receptor A3; assay: Displacement of [3H]MRE3008-F20 from human Adenosine A3 receptor expressed in HEK cells; range 0.12-0.37; format: cell-based, HEK293
Adenosine receptor A2a [15] = target: T4, Adenosine receptor A2a; assay: Displacement of [3H]SCH-58261 from human Adenosine A2A receptor expressed in HEK293 cells; range 102-215; format: cell-based
Adenosine receptor A2b [16] = target: T2, Adenosine receptor A2b; assay: Displacement of [3H]DPCPX from human Adenosine A2B receptor expressed in HEK293 cells; range 43-58; format: cell-based
Outline: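 HEK-293 membranes expressing the human receptor were incubated 60 min at 25 °C. Six to eight test concentrations were used. Nonspecific binding was set with NECA. n = 3-6.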

Adenosine receptor A2b [17] = target: T2, Adenosine receptor A2b; assay: Displacement of [3H]DPCPX from human Adenosine A2B receptor expressed in HEK293 cells; range 183-278; format: cell-based; outline: as §1
Adenosine receptor A1 [18] = target: T3, Adenosine receptor A1; assay: Displacement of [3H]DPCPX from human Adenosine A1 receptor expressed in CHO cells; range 262-814; format: cell-based; conditions: in the assay text read “range 602-814” for “range 262-814”; outline: as §2
Adenosine receptor A3 [19] = target: T1, Adenosine receptor A3; assay: Displacement of [3H]MRE3008-F20 from human Adenosine A3 receptor expressed in HEK cells; range 0.28-0.41; format: cell-based, HEK293
Adenosine receptor A2a [20] = target: T4, Adenosine receptor A2a; assay: Displacement of [3H]SCH-58261 from human Adenosine A2A receptor expressed in HEK293 cells; range 103-140; format: cell-based
Adenosine receptor A3 [21] = target: T1, Adenosine receptor A3; assay: Inhibition of IB-MECA agonist-mediated cAMP production in CHO cell membranes expressing human Adenosine A3 receptor; range 2.0-4.3; format: functional, cell-based
Adenosine receptor A2b [22] = target: T2, Adenosine receptor A2b; assay: Displacement of [3H]DPCPX from human Adenosine A2B receptor expressed in HEK293 cells; range 162-237; format: cell-based; outline: as §1
Adenosine receptor A3 [23] = target: T1, Adenosine receptor A3; assay: biochemical
Adenosine receptor A2a [24] = target: T4, Adenosine receptor A2a; assay: Displacement of [3H]SCH-58261 from human Adenosine A2A receptor expressed in HEK293 cells; range 108-163; format: cell-based
Adenosine receptor A1 [25] = target: T3, Adenosine receptor A1; assay: Displacement of [3H]DPCPX from human Adenosine A1 receptor expressed in CHO cells; range 216-412; format: cell-based; outline: as §2
Adenosine receptor A2a [26] = target: T4, Adenosine receptor A2a; assay: Displacement of [3H]SCH-58261 from human Adenosine A2A receptor expressed in HEK293 cells; range 300-414; format: cell-based
Adenosine receptor A3 [27] = target: T1, Adenosine receptor A3; assay: Displacement of [3H]MRE3008-F20 from human Adenosine A3 receptor expressed in HEK cells; range 2.7-3.4; format: cell-based, HEK293
Adenosine receptor A2b [28] = target: T2, Adenosine receptor A2b; assay: Displacement of [3H]DPCPX from human Adenosine A2B receptor expressed in HEK293 cells; range 32-51; format: cell-based; outline: as §1
Adenosine receptor A1 [29] = target: T3, Adenosine receptor A1; assay: Displacement of [3H]DPCPX from human Adenosine A1 receptor expressed in CHO cells; range 453-609; format: cell-based; outline: as §2

T4 sequence (P29274 whole entry): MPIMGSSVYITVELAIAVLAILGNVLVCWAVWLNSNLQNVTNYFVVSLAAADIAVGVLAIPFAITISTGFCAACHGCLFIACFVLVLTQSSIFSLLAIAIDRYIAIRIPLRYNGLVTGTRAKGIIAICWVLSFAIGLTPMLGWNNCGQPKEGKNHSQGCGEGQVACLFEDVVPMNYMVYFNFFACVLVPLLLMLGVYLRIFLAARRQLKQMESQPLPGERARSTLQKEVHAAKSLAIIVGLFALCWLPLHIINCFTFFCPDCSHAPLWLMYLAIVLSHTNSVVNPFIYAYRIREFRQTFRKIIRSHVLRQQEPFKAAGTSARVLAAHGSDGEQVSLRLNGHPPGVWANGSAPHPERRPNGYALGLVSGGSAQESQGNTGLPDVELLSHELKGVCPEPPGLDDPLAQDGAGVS

Ki (Adenosine receptor A3 [1]): 0.7 nM
Ki (Adenosine receptor A2b [2]): 223 nM
Ki (Adenosine receptor A1 [3]): 450 nM
Ki (Adenosine receptor A2a [4]): 180 nM
Ratio [5]: 643
IC50 (Adenosine receptor A3 [6]): 5.6 nM
Ratio [7]: 319
SMILES: COc1ccccc1NC(=O)Nc1nc2nn(C)cc2c2nc(-c3ccco3)nn12

Ki (Adenosine receptor A1 [8]): 750 nM
Ki (Adenosine receptor A3 [9]): 0.74 nM
IC50 (Adenosine receptor A3 [10]): 6.6 nM
Ratio [5]: 1010
Ki (Adenosine receptor A2a [11]): 140 nM
Ratio [7]: 386
Ki (Adenosine receptor A2b [12]): 286 nM
SMILES: Cn1cc2c(nc(NC(=O)Nc3ccc(C(F)(F)F)cc3)n3nc(-c4ccco4)nc23)n1

Ki (Adenosine receptor A1 [13]): 409 nM
Ki (Adenosine receptor A3 [14]): 0.21 nM
Ratio [5]: 1950
Ratio [7]: 238
Ki (Adenosine receptor A2a [15]): 148 nM
Ki (Adenosine receptor A2b [16]): 50 nM
SMILES: CCCCn1cc2c(nc(NC(=O)Nc3ccccc3)n3nc(-c4ccco4)nc23)n1

Ki (Adenosine receptor A2b [17]): 226 nM
Ki (Adenosine receptor A1 [18]): 700 nM
Ki (Adenosine receptor A3 [19]): 0.34 nM
Ratio [5]: 2060
Ratio [7]: 665
Ki (Adenosine receptor A2a [20]): 120 nM
IC50 (Adenosine receptor A3 [21]): 3 nM
SMILES: Cn1cc2c(nc(NC(=O)Nc3ccc(F)cc3)n3nc(-c4ccco4)nc23)n1

Ki (Adenosine receptor A2b [22]): 196 nM
Ratio [5]: 536
Ki (Adenosine receptor A3 [23]): 0.56 nM
Ratio [7]: 350
Ki (Adenosine receptor A2a [24]): 133 nM
Ki (Adenosine receptor A1 [25]): 300 nM
SMILES: CCn1cc2c(nc(NC(=O)Nc3ccccc3OC)n3nc(-c4ccco4)nc23)n1

Ki (Adenosine receptor A2a [26]): 352 nM
Ki (Adenosine receptor A3 [27]): 3 nM
Ki (Adenosine receptor A2b [28]): 40 nM
Ki (Adenosine receptor A1 [29]): 526 nM
Ratio [5]: 175
Ratio [7]: 13
SMILES: CCn1cc2c(nc(NC(=O)Nc3ccc(Cl)c(Cl)c3)n3nc(-c4ccco4)nc23)n1

— ChEMBL document CHEMBL1136016, “Synthesis, biological activity, and molecular modeling investigation of new pyrazolo[4,3-e]-1,2,4-triazolo[1,5-c]pyrimidine derivatives as human A(3) adenosine receptor antagonists” (J Med Chem, 2002)
